In ChEMBL document CHEMBL2407061, “Medicinal chemistry of dihydropyran-based medium ring macrolides related to aspergillides: selective inhibition of PI3Kα” (J Med Chem, 2013):
Calls of active or inactive are those of the source. No cut-off for these calls is given here.

Tests used:
HL-60 [1] = test: Antiproliferative activtiy against human HL60 cells assessed as growth inhibition after 48 hrs by MTT assay; type: functional, cell-based; settings: HL-60, 48 h
Method in brief: (§1)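 15000 cells per well in 200µl medium, exposed to a range of concentrations for 48 h (compounds in DMSO, diluted in complete medium). MTT (20µl of 2.5 mg/ml) added for 2 h at 37°C, formazan dissolved in DMSO, OD read at 570 nm. Viability = OD test/OD control ×100. IC50 taken from the concentration–survival curve after blank subtraction.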

A-375 = test: Antiproliferative activtiy against human A375 cells assessed as growth inhibition after 48 hrs by MTT assay; type: functional, cell-based; settings: A-375, 48 h; method in brief: as §1
PC-3 = test: Antiproliferative activtiy against human PC3 cells assessed as growth inhibition after 48 hrs by MTT assay; type: functional, cell-based; settings: PC-3, 48 h; method in brief: as §1
HL-60 [2] = test: Inhibition of human ERK 1/2 expression in human HL60 cells by Western blotting analysis; type: functional, cell-based
Method in brief: (§2)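 Treated and untreated HL-60 cells spun at 400g at 4°C, washed in PBS and lysed in RIPA buffer for whole-cell lysate. 60 µg protein per lane run on SDS-PAGE and probed with primary antibodies. ECL chemiluminescence detection, with β-actin as the loading control.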

HL-60 [3] = test: Induction of apoptosis in human HL60 cells assessed as mitochondrial membrane potential loss at 20 uM after 6 hrs by RH 123 staining-based flow cytometer analysis (reference value: 6%); type: functional
Method in brief: (§3)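 1×10^6 HL-60 cells in 12-well plates, exposed to 5, 10 or 20 µM for 6 h. Rhodamine 123 added 30 min before the end. Cells collected at 400 g, washed once in PBS, and fluorescence read in the FL-1 channel of a flow cytometer.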

HL-60 [4] = test: Induction of apoptosis in human HL60 cells assessed as decrease in expression of cytochrome c in mitochondrial fraction after 6 hrs by Western blot analysis; type: functional, cell-based
Method in brief: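 4×10^6 HL-60 cells treated for 6 h. Cytosolic fraction from a 2 min digitonin lysis then 12000g spin; mitochondrial fraction lysed in RIPA. Cytochrome c detected by western blot, with COX IV as the mitochondrial loading control and β-actin as the cytosolic loading control.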

HL-60 [5] = test: Induction of apoptosis in human HL60 cells assessed as late apoptotic cells at 5 uM after 6 hrs by Annexine V/propidium iodide staining-based FACS flow cytometry analysis (reference value: 2%); type: functional
[6] = target: Phosphatidylinositol 4,5-bisphosphate 3-kinase catalytic subunit alpha isoform (Homo sapiens) (UniProt P42336); test: Inhibition of PI3K p110 alpha in human HL60 cells by Western blotting analysis; type: cell-based; settings: HL-60; method in brief: as §2
[7] = target: Phosphatidylinositol 4,5-bisphosphate 3-kinase catalytic subunit alpha isoform (Homo sapiens) (UniProt P42336); test: Inhibition of PI3K p110 alpha in human HL60 cells assessed as inhibition of mTOR phosphorylation by Western blotting analysis; type: cell-based; settings: HL-60; method in brief: as §2
[8] = target: Phosphatidylinositol 4,5-bisphosphate 3-kinase catalytic subunit alpha isoform (Homo sapiens) (UniProt P42336); test: Inhibition of PI3K p110 alpha in human HL60 cells assessed as effect on total AKT level by Western blotting analysis; type: cell-based; settings: HL-60; method in brief: as §2
HL-60 [9] = test: Cell cycle arrest in human HL60 cells assessed as accumulation at G0/G1 phase at 20 uM after 6 hrs using by propidium iodide staining by FACS analysis (reference value: 6%); type: functional
[10] = target: Phosphatidylinositol 4,5-bisphosphate 3-kinase catalytic subunit alpha isoform (Homo sapiens) (UniProt P42336); test: Inhibition of PI3K p110 alpha in human HL60 cells assessed as inhibition of AKT phosphorylation at T308 by Western blotting analysis; type: cell-based; settings: HL-60; method in brief: as §2
HL-60 [11] = test: Cell cycle arrest in human HL60 cells assessed as accumulation at G0/G1 phase at 10 uM after 6 hrs using by propidium iodide staining by FACS analysis (reference value: 6%); type: functional
[12] = Cytotoxicity against human FR2 cells after 48 hrs by MTT assay; type: cell-based; settings: FR2, 48 h; method in brief: as §1
HL-60 [13] = test: Induction of apoptosis in human HL60 cells assessed as late apoptotic cells at 20 uM after 6 hrs by Annexine V/propidium iodide staining-based FACS flow cytometry analysis (reference value: 2%); type: functional
[14] = target: Phosphatidylinositol 4,5-bisphosphate 3-kinase catalytic subunit alpha isoform (Homo sapiens) (UniProt P42336); test: Inhibition of PI3K p110 alpha in human HL60 cells assessed as PARP 1 clevage by Western blotting analysis; type: cell-based; settings: HL-60; method in brief: as §2
HL-60 [15] = test: Induction of apoptosis in human HL60 cells assessed as early apoptotic cells at 20 uM after 6 hrs by Annexine V/propidium iodide staining-based FACS flow cytometry analysis (reference value: 4%); type: functional
HL-60 [16] = test: Induction of apoptosis in human HL60 cells assessed as early apoptotic cells at 5 uM after 6 hrs by Annexine V/propidium iodide staining-based FACS flow cytometry analysis (reference value: 4%); type: functional
HL-60 [17] = test: Induction of apoptosis in human HL60 cells assessed as mitochondrial membrane potential loss at 5 uM after 6 hrs by RH 123 staining-based flow cytometer analysis (reference value: 6%); type: functional; method in brief: as §3
HL-60 [18] = test: Induction of apoptosis in human HL60 cells assessed as late apoptotic cells at 10 uM after 6 hrs by Annexine V/propidium iodide staining-based FACS flow cytometry analysis (reference value: 2%); type: functional
[19] = target: Phosphatidylinositol 4,5-bisphosphate 3-kinase catalytic subunit alpha isoform (Homo sapiens) (UniProt P42336); test: Inhibition of PI3K p110 alpha in human HL60 cells assessed as inhibition of AKT phosphorylation at AKT S473 by Western blotting analysis; type: cell-based; settings: HL-60; method in brief: as §2
HL-60 [20] = test: Induction of apoptosis in human HL60 cells assessed as mitochondrial membrane potential loss after 6 hrs by RH 123 staining-based flow cytometer analysis; type: functional, cell-based; method in brief: as §3
HL-60 [21] = test: Induction of apoptosis in human HL60 cells assessed as early apoptotic cells at 10 uM after 6 hrs by Annexine V/propidium iodide staining-based FACS flow cytometry analysis (reference value: 4%); type: functional
[22] = target: Phosphatidylinositol 4,5-bisphosphate 3-kinase catalytic subunit alpha isoform (Homo sapiens) (UniProt P42336); test: Inhibition of PI3K p110 alpha in human HL60 cells assessed as inhibition of GSK3 beta phosphorylation by Western blotting analysis; type: cell-based; settings: HL-60; method in brief: as §2
HL-60 [23] = test: Induction of apoptosis in human HL60 cells assessed as blebbing and shrinkage of cells at 5 to 20 uM after 6 hrs by phase contrast microscopy
[24] = target: Phosphatidylinositol 4,5-bisphosphate 3-kinase catalytic subunit alpha isoform (Homo sapiens) (UniProt P42336); test: Inhibition of PI3K p110 alpha in human HL60 cells assessed as caspase 3 clevage by Western blotting analysis; type: cell-based; settings: HL-60; method in brief: as §2
HL-60 [25] = test: Induction of apoptosis in human HL60 cells assessed as change in cell morphology after 6 hrs
HL-60 [26] = test: Induction of apoptosis in human HL60 cells assessed as mitochondrial membrane potential loss at 10 uM after 6 hrs by RH 123 staining-based flow cytometer analysis (reference value: 6%); type: functional; method in brief: as §3
HL-60 [27] = test: Induction of apoptosis in human HL60 cells assessed as change in nuclear morphology at 5 to 20 uM after 6 hrs by Hoechst 33258 staining-based inverted fluorescence analysis; type: functional, cell-based
Method in brief: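 HL-60 cells exposed for 6 h. Spun at 400 g, washed twice in PBS, stained 30 min at room temperature under subdued light with Hoechst 33258 (10 µg/ml in citrate/phosphate buffer with 0.05% Tween 20). Mounted in PBS:glycerol 1:1 and viewed by UV-excitation fluorescence microscopy for nuclear changes and apoptotic bodies.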

HL-60 [28] = test: Cell cycle arrest in human HL60 cells assessed as accumulation at G0/G1 phase at 5 uM after 6 hrs using by propidium iodide staining by FACS analysis (reference value: 6%); type: functional

Sequence of Phosphatidylinositol 4,5-bisphosphate 3-kinase catalytic subunit alpha isoform (Homo sapiens) (P42336 whole entry, canonical isoform): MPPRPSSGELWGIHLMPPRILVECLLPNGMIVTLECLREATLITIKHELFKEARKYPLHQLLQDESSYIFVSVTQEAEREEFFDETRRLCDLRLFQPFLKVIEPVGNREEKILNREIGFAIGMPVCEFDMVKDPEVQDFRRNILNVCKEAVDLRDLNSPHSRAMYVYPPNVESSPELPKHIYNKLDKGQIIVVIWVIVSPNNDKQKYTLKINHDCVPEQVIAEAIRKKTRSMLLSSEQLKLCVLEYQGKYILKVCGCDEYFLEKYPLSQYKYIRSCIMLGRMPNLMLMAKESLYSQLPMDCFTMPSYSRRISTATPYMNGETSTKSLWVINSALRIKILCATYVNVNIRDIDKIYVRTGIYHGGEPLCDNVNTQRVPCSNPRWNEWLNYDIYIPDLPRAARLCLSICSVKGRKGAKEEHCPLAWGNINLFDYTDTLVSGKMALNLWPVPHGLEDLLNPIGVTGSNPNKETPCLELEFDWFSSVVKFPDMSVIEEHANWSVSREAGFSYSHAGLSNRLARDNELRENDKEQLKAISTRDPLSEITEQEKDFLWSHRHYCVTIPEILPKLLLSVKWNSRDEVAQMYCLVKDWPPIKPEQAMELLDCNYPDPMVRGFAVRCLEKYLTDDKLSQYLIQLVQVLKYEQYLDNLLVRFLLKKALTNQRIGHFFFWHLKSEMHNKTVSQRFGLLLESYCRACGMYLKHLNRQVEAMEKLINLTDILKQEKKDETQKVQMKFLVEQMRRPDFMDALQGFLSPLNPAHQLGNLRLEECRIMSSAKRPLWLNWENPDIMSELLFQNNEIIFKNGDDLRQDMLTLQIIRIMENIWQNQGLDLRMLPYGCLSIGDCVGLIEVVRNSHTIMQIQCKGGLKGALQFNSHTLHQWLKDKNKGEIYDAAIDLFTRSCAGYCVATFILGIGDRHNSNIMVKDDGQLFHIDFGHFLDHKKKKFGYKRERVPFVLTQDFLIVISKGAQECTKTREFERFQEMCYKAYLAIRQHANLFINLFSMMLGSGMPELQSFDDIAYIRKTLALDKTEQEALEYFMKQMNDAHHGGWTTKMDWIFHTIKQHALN

In the case of C[C@H]1CCC/C=C/[C@H]2CC[C@H](O)[C@H](CC(=O)O1)O2, the IC50 (HL-60 [1]) is reported as 32.8 µM.
For O=C1C[C@@H]2O[C@@H](C=C[C@@H]2O)C/C=C\C[C@H](c2ccc3ccccc3c2)O1, the IC50 (A-375) was 50 µM, the IC50 (HL-60 [1]) was 30.9 µM and the IC50 (PC-3) was 21.5 µM.
For CCO[C@H]1C=C[C@H]2C/C=C\CC[C@H](C)OC(=O)C[C@@H]1O2, the IC50 (A-375) was 57 µM, the IC50 (HL-60 [1]) was 69.7 µM and the IC50 (PC-3) was 78 µM.
With CO[C@H]1C=C[C@H]2C/C=C\C[C@H](c3ccc(Br)cc3)OC(=O)C[C@@H]1O2 the IC50 (A-375) was 5.45 µM, the IC50 (HL-60 [1]) was 10 µM and the IC50 (PC-3) was 15.8 µM.
In the case of CCO[C@H]1C=C[C@H]2C/C=C\C[C@H](c3ccc(Cl)cc3)OC(=O)C[C@@H]1O2, the IC50 (A-375) is reported as 4.9 µM, the IC50 (HL-60 [1]) is reported as 5.7 µM and the IC50 (PC-3) is reported as 9.16 µM.
COc1ccc(CO[C@H]2C=C[C@H]3C/C=C\C[C@H](c4ccc5ccccc5c4)OC(=O)C[C@@H]2O3)cc1 showed an IC50 (A-375) of over 100 µM, an IC50 (HL-60 [1]) of 10.2 µM and an IC50 (PC-3) of 45.4 µM.
Molecule COc1ccc(CO[C@H]2C=C[C@H]3C/C=C\C[C@H](c4ccc(F)cc4)OC(=O)C[C@@H]2O3)cc1 has an IC50 (A-375) of 4.76 µM, an IC50 (HL-60 [1]) of 8.83 µM and an IC50 (PC-3) of 2.23 µM.
For CCO[C@H]1C=C[C@H]2C/C=C\C[C@H](c3ccc(OC)cc3)OC(=O)C[C@@H]1O2, the IC50 (A-375) was 62.7 µM, the IC50 (HL-60 [1]) was 69.9 µM and the IC50 (PC-3) was 56 µM.
In the case of CO[C@H]1C=C[C@H]2C/C=C\C[C@H](c3ccc(-c4ccccc4C(F)(F)F)cc3)OC(=O)C[C@@H]1O2, the inhibition (HL-60 [2]) is reported as “inactive”, the Activity (HL-60 [3]) is reported as 62% and the Activity (HL-60 [4]) is reported as “Active”. The Activity (HL-60 [5]) was 3%, the inhibition [6] was “Active” and the inhibition [7] was “Active”. For the same molecule, the inhibition [8] was “inactive”, the Activity (HL-60 [9]) was 37% and the IC50 (A-375) was 9.64 µM. For the same molecule, the inhibition [10] was “Active”, the Activity (HL-60 [11]) was 30% and the IC50 [12] was at least 100 µM. The Activity (HL-60 [13]) was 4%, the inhibition [14] was “Dose-dependent effect” and the Activity (HL-60 [15]) was 37%. For the same molecule, the Activity (HL-60 [16]) was 25%, the Activity (HL-60 [17]) was 21% and the Activity (HL-60 [18]) was 4%. The inhibition [19] was “Active”, the Activity (HL-60 [20]) was “Dose-dependent effect” and the Activity (HL-60 [21]) was 32%. For the same molecule, the inhibition [22] was “Active”, the Activity (HL-60 [23]) was “Active” and the inhibition [24] was “Dose-dependent effect”. For the same molecule, the Activity (HL-60 [25]) was “Dose-dependent effect”, the Activity (HL-60 [26]) was 36% and the IC50 (HL-60 [1]) was 1.1 µM. The Activity (HL-60 [27]) was “Dose-dependent effect”, the IC50 (PC-3) was 7.36 µM and the Activity (HL-60 [28]) was 24%.
Work on O=C1C[C@@H]2O[C@@H](C=C[C@@H]2O)C/C=C\C[C@H](c2ccc(F)cc2)O1 yielded an IC50 (A-375) of 20.8 µM, an IC50 (HL-60 [1]) of 40.2 µM and an IC50 (PC-3) of 35.8 µM.
Molecule C[C@H]1CCC/C=C/[C@H]2CC[C@H](O)[C@@H](CC(=O)O1)O2 has an IC50 (HL-60 [1]) of 81.2 µM.
